In data set [1] the test system is Liver. Briefly: Metabolic stability in rat liver microsomes. It counts as ADME, microsome.
The subject of data set [2] is Liver. Briefly: Metabolic stability in mouse liver microsomes. The format is ADME, microsome. On the technique in general: Liver microsomes are vesicles of endoplasmic reticulum, rich in cytochrome P450 enzymes.
For data set [3], the target named is T1, Adenosine receptor A3 (Homo sapiens) (UniProt P0DMS8).
T1 sequence (whole entry): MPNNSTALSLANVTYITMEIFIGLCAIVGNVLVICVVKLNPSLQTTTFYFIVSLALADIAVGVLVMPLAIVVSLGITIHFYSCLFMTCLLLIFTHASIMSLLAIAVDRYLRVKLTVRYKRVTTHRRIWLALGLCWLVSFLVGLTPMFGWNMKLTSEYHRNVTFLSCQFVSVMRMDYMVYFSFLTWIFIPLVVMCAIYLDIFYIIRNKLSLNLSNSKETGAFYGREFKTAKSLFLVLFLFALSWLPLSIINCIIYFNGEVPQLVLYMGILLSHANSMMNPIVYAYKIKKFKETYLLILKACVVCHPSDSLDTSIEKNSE
Briefly: Displacement of [3H]-HEMADO from human adenosine A3 receptor expressed in HEK293 cell membranes at 1 uM after 90 mins relative to control. A digest of the protocol:
(§1)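 Membranes from HEK-293 cells stably transfected with human A1, A2A or A3 receptor, pretreated with 1 U/ml ADA. Membranes are incubated 90 min at room temperature with gentle agitation. Tracer and buffer per receptor: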
For orientation: Loss of bound radioactivity is the signal in a displacement assay; it reports binding, not function.

Data set [4] concerns the target T2, Adenosine receptor A1 (Homo sapiens) (UniProt P30542).
T2 sequence (whole entry): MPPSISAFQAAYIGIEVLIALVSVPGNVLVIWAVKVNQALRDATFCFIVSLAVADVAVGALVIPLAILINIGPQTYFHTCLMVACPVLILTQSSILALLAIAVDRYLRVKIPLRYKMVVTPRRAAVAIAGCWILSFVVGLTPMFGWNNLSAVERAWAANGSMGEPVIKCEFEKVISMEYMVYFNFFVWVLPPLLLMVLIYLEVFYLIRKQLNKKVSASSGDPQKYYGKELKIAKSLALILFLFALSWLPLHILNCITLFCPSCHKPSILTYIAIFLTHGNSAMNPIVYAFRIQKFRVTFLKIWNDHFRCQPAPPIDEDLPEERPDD
Briefly: Displacement of [3H]-DPCPX from human adenosine A1 receptor expressed in HEK293 cell membranes at 0.1 uM after 90 mins relative to control. A digest of the protocol: as §1

Data set [5] is described as follows: Oral bioavailability in C57BL/6J mouse at 10 mg/kg. The format is ADME, organism-based. The settings on record: in vivo. In outline:
(§2)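 Oral dosing at 10 mg/Kg in C57BL/6J mice. Vehicle is DMAC (10%), CrEL (10%), PEG300 (10%) in water, pH ~9, or, for one compound, DMSO (10%), CrEL (10%), PEG300 (10%) in water, pH ~7.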

Data set [6] addresses T3, Adenosine receptor A2b (Homo sapiens, UniProt P29275).
T3 sequence (P29275 whole entry): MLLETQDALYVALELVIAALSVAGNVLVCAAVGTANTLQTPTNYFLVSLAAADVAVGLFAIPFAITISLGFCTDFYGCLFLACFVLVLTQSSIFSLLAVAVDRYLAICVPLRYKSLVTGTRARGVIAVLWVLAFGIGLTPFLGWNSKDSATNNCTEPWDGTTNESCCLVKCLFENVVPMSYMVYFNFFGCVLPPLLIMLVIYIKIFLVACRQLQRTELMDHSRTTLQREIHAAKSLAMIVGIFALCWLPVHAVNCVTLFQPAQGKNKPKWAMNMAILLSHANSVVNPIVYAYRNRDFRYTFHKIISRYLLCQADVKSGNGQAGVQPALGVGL
Briefly: Displacement of [3H]-MRS-1754 from human adenosine A2B receptor expressed in HEK293 cell membranes after 90 mins. The settings on record: read-out: Ki. A digest of the protocol:
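Membranes from HEK-293 cells stably expressing human A2B, ADA-treated, incubated with 1.6 nM [3H]-MRS-1754 in 50 mM Tris pH 6.5, 5 mM MgCl2, 1 mM EDTA, 1 U/ml ADA. Incubation 90 min at room temperature. Filtration; nonspecific binding with 100 µM NECA. Eight compound concentrations, each in triplicate; Ki derived by fitting.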

Data set [7] has as its target T3, Adenosine receptor A2b. Briefly: Antagonist activity at human adenosine A2B receptor expressed in mouse NIH/3T3 cells assessed as inhibition of NECA-induced IL-6 release incubated for 15 mins followed by agonist treatment for 15 mins by HTRF assay. It counts as cell-based.
The nature of data set [8]: Cmax in C57BL/6J mouse at 10 mg/kg, po. The format is ADME, organism-based. Further details: dose 10 mg/kg, route oral. The settings on record: in vivo. In outline: as §2
Data set [9] is described as follows: AUC (0 to t) in C57BL/6J mouse at 10 mg/kg, po. The format is ADME, organism-based. The settings on record: in vivo. In outline:
as §2

In data set [10] the test system is Liver. Briefly: Metabolic stability in human liver microsomes. The format is ADME, microsome.
A short description of data set [11]: Half life in C57BL/6J mouse at 10 mg/kg, po. The settings on record: in vivo. The format is ADME, organism-based. In outline:
as §2

The target of data set [12] is Adenosine receptor A2a (Homo sapiens) (UniProt P29274). Briefly: Displacement of [3H]-ZM241385 from human adenosine A2A receptor expressed in HEK293 cell membranes at 0.1 uM after 90 mins relative to control. In outline: as §1
Adenosine receptor A2a (Homo sapiens), sequence (P29274 whole entry): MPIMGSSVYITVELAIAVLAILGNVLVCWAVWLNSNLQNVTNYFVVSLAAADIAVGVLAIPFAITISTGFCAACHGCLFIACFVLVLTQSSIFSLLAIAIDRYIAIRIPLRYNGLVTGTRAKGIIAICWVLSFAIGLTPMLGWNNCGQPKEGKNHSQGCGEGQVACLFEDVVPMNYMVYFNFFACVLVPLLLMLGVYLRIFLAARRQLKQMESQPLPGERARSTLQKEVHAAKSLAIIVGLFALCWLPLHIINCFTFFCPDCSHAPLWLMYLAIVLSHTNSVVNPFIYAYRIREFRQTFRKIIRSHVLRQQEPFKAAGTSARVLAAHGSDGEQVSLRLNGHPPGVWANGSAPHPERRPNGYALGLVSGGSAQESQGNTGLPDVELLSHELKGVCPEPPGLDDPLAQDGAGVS
For data set [13], the target named is T3, Adenosine receptor A2b. Briefly: Antagonist activity at human adenosine A2B receptor expressed in HEK293 cells assessed as inhibition of NECA-induced increase in cAMP accumulation incubated for 15 mins followed by agonist treatment for 15 mins by HTRF assay. The format is functional, cell-based. A digest of the protocol:
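HEK-293 cells overexpressing human A2B, 24 h cultures, are pretreated with 1 U/mL ADA for 90 min at 37°C. Cells are harvested and preincubated with increasing compound concentrations for 15 min at room temperature in DMEM with ADA.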

A short description of data set [14]: Aqueous solubility of the compound at pH 7.4. The format is physicochemical. A digest of the protocol: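 Aqueous solubility measured at pH 7.4.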
Another data set relates to P-gp. Briefly: Substrate activity at P-gp (unknown origin) assessed as ratio of permeability from basolateral to apical side over apical to basolateral side. The settings on record: human, not told. It counts as ADME.
Data set [15] relates to Mus musculus. Briefly: Antiinflammatory activity in ovalbumin-induced allergic asthma mouse model assessed as reduction in total cell count in bronchoalveolar lavage fluid at 3 mg/kg administered ip bid. It counts as functional, organism-based.
For a further data set, the system named is MDCK. Briefly: Cytotoxicity against MDCK cells. It counts as cell-based. The settings on record: Canis lupus familiaris.
In data set [16] the test system is Mus musculus. Briefly: Antiinflammatory activity in […] allergic asthma mouse model assessed as inhibition of airway hyper-responsiveness at 3 mg/kg administered ip bid. It counts as functional, organism-based.
The subject of another data set is HepG2. Briefly: Cytotoxicity against human HepG2 cells. It counts as cell-based.
A short description of data set [17]: Inhibition of CYP450 (unknown origin). It counts as ADME, Homo sapiens.
Data set [18] addresses Voltage-gated inwardly rectifying potassium channel KCNH2 (Homo sapiens, UniProt Q12809). Briefly: Inhibition of human ERG.

The structures appear in SMILES notation. ≈ marks a conversion by molar mass, not a printed value. Calls of active or inactive are those of the source. No cut-off for these calls is given here.

As usually defined, the inhibition is the change of the read-out against control, counted positive when it falls. Broadly, the bioavailability is the share of a dose that reaches the circulation, judged against a reference dose that is usually intravenous. A high value points to much systemic uptake. In general, Ki refers to a measure of affinity in units of concentration, obtained from inhibition or displacement. As usually defined, the IC50 is the concentration that inhibits the measured activity by half. For orientation: Cmax means the highest concentration seen after dosing. As a reminder, the AUC(0-t) is the area under the concentration-time curve up to a stated or last time point. High values mean more exposure, low ones less exposure. In general, half-life refers to how long it takes for the measured level to halve. One may read the solubility as the dissolved amount per volume that the medium holds. Read a high solubility as a readily soluble substance. For orientation: efflux ratio means the permeability from basolateral to apical divided by that in the opposite direction, in the common usage.

Voltage-gated inwardly rectifying potassium channel KCNH2, sequence (Q12809 whole entry): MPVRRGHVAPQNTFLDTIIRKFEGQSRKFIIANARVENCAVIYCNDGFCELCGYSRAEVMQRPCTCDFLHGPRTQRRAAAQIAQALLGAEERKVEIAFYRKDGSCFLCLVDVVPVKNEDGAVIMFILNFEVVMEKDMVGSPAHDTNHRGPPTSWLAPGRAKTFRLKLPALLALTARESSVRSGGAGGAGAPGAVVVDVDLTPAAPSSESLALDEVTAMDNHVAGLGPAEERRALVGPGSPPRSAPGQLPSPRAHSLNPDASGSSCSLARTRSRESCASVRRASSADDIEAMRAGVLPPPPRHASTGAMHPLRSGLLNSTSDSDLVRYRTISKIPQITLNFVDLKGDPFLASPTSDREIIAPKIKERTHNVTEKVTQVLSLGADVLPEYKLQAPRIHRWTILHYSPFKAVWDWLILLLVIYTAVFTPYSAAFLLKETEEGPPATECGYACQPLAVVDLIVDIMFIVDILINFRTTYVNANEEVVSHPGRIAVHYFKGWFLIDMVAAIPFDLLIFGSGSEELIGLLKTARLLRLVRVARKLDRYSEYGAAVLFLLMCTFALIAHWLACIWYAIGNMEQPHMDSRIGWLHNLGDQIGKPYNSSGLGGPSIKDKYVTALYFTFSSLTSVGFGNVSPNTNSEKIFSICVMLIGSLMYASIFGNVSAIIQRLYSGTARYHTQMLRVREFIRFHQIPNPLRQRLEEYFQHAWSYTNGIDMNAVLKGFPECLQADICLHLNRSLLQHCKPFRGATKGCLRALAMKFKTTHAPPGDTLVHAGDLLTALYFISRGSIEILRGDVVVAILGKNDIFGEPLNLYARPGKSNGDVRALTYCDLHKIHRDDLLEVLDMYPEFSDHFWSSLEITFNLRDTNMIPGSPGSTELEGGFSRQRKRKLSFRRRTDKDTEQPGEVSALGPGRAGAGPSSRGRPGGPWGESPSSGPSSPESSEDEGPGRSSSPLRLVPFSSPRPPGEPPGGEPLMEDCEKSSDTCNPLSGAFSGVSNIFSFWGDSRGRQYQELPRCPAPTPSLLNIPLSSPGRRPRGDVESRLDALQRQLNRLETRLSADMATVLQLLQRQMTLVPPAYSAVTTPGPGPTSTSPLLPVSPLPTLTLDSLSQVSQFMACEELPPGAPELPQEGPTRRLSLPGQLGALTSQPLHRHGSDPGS

As for `CCCn1c(=O)c2[nH]c(-c3cnn(CC#Cc4cccc(OC(F)(F)F)c4)c3)nc2n(CCC)c1=O`, the Stability result with Liver [1], with Liver [2] and in the data set with Liver [10] was “Stable” in each case. The inhibition in [3] was determined as 6%; in [4], 39%; in data set [12], 27%. In data set [5], this compound came in with a bioavailability of 42%. Also, the figures for the Ki on Adenosine receptor A2b [6] and on Adenosine receptor A2b [13] were 3.6 nM and 8.8 nM, respectively. The IC50 at Adenosine receptor A2b [7] amounted to 90 nM. Also, the maximum concentration (Cmax) in data set [8] amounted to 6.6 µM. In addition, in [9], the exposure AUC(0-t) was 67 µM·h. In addition, in data set [11], the half-life was 5 h. Further, in data set [14], the solubility is under 6 µM.

Turning to `CCCn1c(=O)c2[nH]c(-c3cnn(CC#Cc4cccc(C(=O)O)c4)c3)nc2n(CCC)c1=O`, the Stability entry with Liver [1], in the data set on Liver [2] and in the data set on Liver [10] was “Stable” throughout. The inhibition in data set [3] came to 0%; in [4], 20%; in data set [12], 32%. Moreover, in data set [5], the bioavailability was found to be 10%. Moreover, the Ki is 5.3 nM at Adenosine receptor A2b [6] and 1.8 nM on Adenosine receptor A2b [13]. Besides, the half-inhibitory concentration (IC50) on Adenosine receptor A2b [7] worked out at 2000 nM. The Cmax in data set [8] is 1.9 µM. In addition, the efflux ratio with P-gp is 12. In [9], this compound returned an AUC(0-t) of 2.2 µM·h. In [11], this compound had a half-life of 1.8 h. The same compound came in with a solubility in [14] of 529 µM (≈ 244 µg/mL).

Take `CCCn1c(=O)c2[nH]c(-c3cnn(CC#Cc4ccc(C(=O)O)cc4)c3)nc2n(CCC)c1=O`: the inhibition came to 25% in data set [3], 19% in data set [4] and 44% in [12]. In addition, the Ki at Adenosine receptor A2b [6] was 17.6 nM.

As for `CCCn1c(=O)[nH]c2nc(-c3cnn(CC#Cc4ccc(OC(F)(F)F)cc4)c3)[nH]c2c1=O`, the inhibition came to 17% in data set [3], 88% in data set [4] and 46% in [12]. Further, on Adenosine receptor A2b [6], the inhibition constant Ki was determined as 1.6 nM.

Turning to `CCCn1c(=O)c2[nH]c(-c3cnn(CC#Cc4ccc(C#N)cc4)c3)nc2n(CCC)c1=O`, the figures for the inhibition in [3], in data set [4] and in data set [12] were 14%, 14% and 29%, respectively. In addition, the Ki at Adenosine receptor A2b [6] came out at 14 nM.

On to `CCCn1c(=O)c2[nH]c(-c3cnn(CC#CCN4CCCCC4)c3)nc2n(CCC)c1=O`, for which the results for the inhibition in data set [3], in data set [4] and in data set [12] were 73%, 64% and 74%, respectively. Also, the Ki at Adenosine receptor A2b [6] was 140 nM.

With `CCCn1c(=O)c2[nH]c(-c3cnn(CC#Cc4cccc(OC(F)(F)F)c4)c3)nc2n(CC)c1=O`, in the data set with Mus musculus [15], the result was Active. For the same compound, the IC50 with MDCK is over 100000 nM; with HepG2, over 100000 nM; at Adenosine receptor A2b [7] it was 107 nM; in [17], over 10000 nM; in [18], over 25000 nM. Besides, the inhibition result in the data set with Mus musculus [16] was “Active”. Further, the Stability result in the data set with Liver [1], in the data set on Liver [2] and in the data set on Liver [10] was “Stable” each time. The inhibition in [3] is 0%; in data set [4] it was 17%; in data set [12], 37%. Further, in data set [5], the bioavailability came out at 76%. Further, the Ki on Adenosine receptor A2b [6] amounted to 13 nM; at Adenosine receptor A2b [13], 8 nM. Further, the peak level in [8] (Cmax) was 13 µM. In data set [9], the exposure AUC(0-t) turned out to be 60 µM·h. Further, the half-life in [11] was 6.1 h. For the same compound, in data set [14], the solubility worked out at 21 µM (≈ 10.2 µg/mL).

As for `CCCn1c(=O)c2[nH]c(-c3cnn(CC#Cc4cccc(F)c4)c3)nc2n(CCC)c1=O`, the values for the inhibition in data set [3], in [4] and in data set [12] were 0%, 87% and 64%, respectively. The Ki on Adenosine receptor A2b [6] is 6.7 nM.

On to `CCCn1c(=O)c2[nH]c(-c3cnn(CC#Cc4ccc(F)cc4)c3)nc2n(CC)c1=O`, for which the inhibition in data set [3] worked out at 33%; in data set [4] it was 92%; in data set [12], 56%. Also, the Ki at Adenosine receptor A2b [6] worked out at 7.3 nM.

On to `CCCn1c(=O)c2[nH]c(-c3cnn(CC#CCN4CCCC4)c3)nc2n(CCC)c1=O`, for which the inhibition in data set [3] stood at 59%; in data set [4], 66%; in [12], 67%. For the same compound, the inhibitory constant (Ki) on Adenosine receptor A2b [6] came to 120 nM.

For `CCCn1c(=O)c2[nH]c(-c3cnn(CC#Cc4ccc(OC(F)(F)F)cc4)c3)nc2n(CC)c1=O`, the inhibition was determined as 32% in data set [3], 84% in data set [4] and 49% in [12]. The Ki on Adenosine receptor A2b [6] came to 9.9 nM.

With `CCCn1c(=O)[nH]c2nc(-c3cnn(CC#Cc4cccc(C(F)(F)F)c4)c3)[nH]c2c1=O`, the figures for the inhibition in [3], in [4] and in data set [12] were 0%, 26% and 39%, respectively. Moreover, the inhibitory constant (Ki) on Adenosine receptor A2b [6] was determined as 2.2 nM.

(Values after ChEMBL document CHEMBL4020725, “Design and synthesis of novel xanthine derivatives as potent and selective A2B adenosine receptor antagonists for the treatment of chronic inflammatory airway diseases” (Eur J Med Chem, 2017).)
